Values belong to the compound of their own block, whether it stands above or below them.
Assays:
[1] = test system: Rattus norvegicus; experiment: Hypolipidemic activity in Wistar rat assessed as reduction in plasma cholesterol level at 291 umol/kg/day administered through diet for 4 days; format: functional; conditions: 96 h
In short: (§1)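 Young male Wistar rats, 170-190 g at start, in groups of six, given compound mixed into Purina Lab Chow ad libitum for 4 or 10 days as stated. Daily dose was calculated from food consumption and body weight. Plasma was taken by cardiac puncture at the end and cholesterol measured by automated procedure. Results are % reduction versus a concurrent untreated control group, with Student's t test.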

[2] = test system: Rattus norvegicus; experiment: Hypolipidemic activity in Wistar rat assessed as reduction in plasma triglyceride level at 291 umol/kg/day administered through diet for 4 days; format: functional; conditions: 96 h
In short: (§2)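 Young male Wistar rats, 170-190 g initial weight, six per group, fed drug mixed thoroughly into Purina Lab Chow ad libitum for the stated days; daily dose calculated from food consumption and body weight. Bled by cardiac puncture at end; plasma cholesterol and triglycerides by automated procedures, expressed as percent reduction versus simultaneous untreated controls; Student's t test.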

[3] = test system: Rattus norvegicus; experiment: Increase in liver weight in Wistar rat at 291 umol/kg/day administered through diet for 4 days; format: ADME, organism-based; conditions: in vivo, po, 96 h
[4] = test system: Rattus norvegicus; experiment: Hypolipidemic activity in Wistar rat assessed as reduction in plasma triglyceride level at 944 umol/kg/day administered through diet for 10 days; format: functional; conditions: 240 h
[5] = test system: Rattus norvegicus; experiment: Hypolipidemic activity in Wistar rat assessed as reduction in plasma triglyceride level at 303 umol/kg/day administered through diet for 10 days; format: functional; conditions: 240 h; in short: as §2
[6] = test system: Rattus norvegicus; experiment: Hypolipidemic activity in Wistar rat assessed as reduction in plasma triglyceride level at 89 umol/kg/day administered through diet for 10 days; format: functional; conditions: 240 h
[7] = test system: Rattus norvegicus; experiment: Hypolipidemic activity in Wistar rat assessed as reduction in plasma cholesterol level at 944 umol/kg/day administered through diet for 10 days; format: functional; conditions: 240 h
In short: (§3)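 Young male Wistar rats (initial weight 170-190 g), groups of six, fed compound mixed into Purina Lab Chow ad libitum for 4 or 10 days; daily dose calculated from food consumption and body weight. Bled by cardiac puncture; plasma cholesterol and triglycerides by automated procedures; percent reduction versus simultaneous untreated controls, Student's t test.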

[8] = test system: Rattus norvegicus; experiment: Hypolipidemic activity in Wistar rat assessed as reduction in plasma cholesterol level at 303 umol/kg/day administered through diet for 10 days; format: functional; conditions: 240 h; in short: as §1
[9] = test system: Rattus norvegicus; experiment: Hypolipidemic activity in Wistar rat assessed as reduction in plasma cholesterol level at 89 umol/kg/day administered through diet for 10 days; format: functional; conditions: 240 h; in short: as §3
[10] = test system: Rattus norvegicus; experiment: Increase in liver weight in Wistar rat at 944 umol/kg/day administered through diet for 10 days; format: ADME, organism-based; conditions: in vivo, po, 240 h
[11] = test system: Rattus norvegicus; experiment: Increase in liver weight in Wistar rat at 303 umol/kg/day administered through diet for 10 days; format: ADME, organism-based; conditions: in vivo, po, 240 h
[12] = test system: Rattus norvegicus; experiment: Increase in liver weight in Wistar rat at 89 umol/kg/day administered through diet for 10 days; format: ADME, organism-based; conditions: in vivo, po, 240 h
[13] = test system: Rattus norvegicus; experiment: Increase in cholesterol level in Wistar rat liver at 944 umol/kg/day administered through diet for 10 days; format: ADME, organism-based; conditions: in vivo, po, 240 h
[14] = test system: Rattus norvegicus; experiment: Increase in cholesterol level in Wistar rat liver at 303 umol/kg/day administered through diet for 10 days; format: ADME, organism-based; conditions: in vivo, po, 240 h
[15] = test system: Rattus norvegicus; experiment: Increase in cholesterol level in Wistar rat liver at 89 umol/kg/day administered through diet for 10 days; format: ADME, organism-based; conditions: in vivo, po, 240 h
[16] = test system: Rattus norvegicus; experiment: Hypolipidemic activity in Wistar rat assessed as reduction in plasma triglyceride level at 311 umol/kg/day administered through diet for 10 days; format: functional; conditions: 240 h; in short: as §2
[17] = test system: Rattus norvegicus; experiment: Hypolipidemic activity in Wistar rat assessed as reduction in plasma cholesterol level at 311 umol/kg/day administered through diet for 10 days; format: functional; conditions: 240 h; in short: as §1
[18] = test system: Rattus norvegicus; experiment: Increase in liver weight in Wistar rat at 311 umol/kg/day administered through diet for 10 days; format: ADME, organism-based; conditions: in vivo, po, 240 h
[19] = test system: Rattus norvegicus; experiment: Increase in cholesterol level in Wistar rat liver at 311 umol/kg/day administered through diet for 10 days; format: ADME, organism-based; conditions: in vivo, po, 240 h
[20] = test system: Rattus norvegicus; experiment: Hypolipidemic activity in Wistar rat assessed as reduction in plasma cholesterol level at 332 umol/kg/day administered through diet for 4 days; format: functional; conditions: 96 h; in short: as §1
[21] = test system: Rattus norvegicus; experiment: Hypolipidemic activity in Wistar rat assessed as reduction in plasma triglyceride level at 332 umol/kg/day administered through diet for 4 days; format: functional; conditions: 96 h; in short: as §2
[22] = test system: Rattus norvegicus; experiment: Increase in liver weight in Wistar rat at 332 umol/kg/day administered through diet for 4 days; format: ADME, organism-based; conditions: in vivo, po, 96 h
[23] = test system: Rattus norvegicus; experiment: Hypolipidemic activity in Wistar rat assessed as reduction in plasma triglyceride level at 402 umol/kg/day administered through diet for 10 days; format: functional; conditions: 240 h
[24] = test system: Rattus norvegicus; experiment: Hypolipidemic activity in Wistar rat assessed as reduction in plasma triglyceride level at 179 umol/kg/day administered through diet for 10 days; format: functional; conditions: 240 h; in short: as §3
[25] = test system: Rattus norvegicus; experiment: Hypolipidemic activity in Wistar rat assessed as reduction in plasma triglyceride level at 85 umol/kg/day administered through diet for 10 days; format: functional; conditions: 240 h
[26] = test system: Rattus norvegicus; experiment: Hypolipidemic activity in Wistar rat assessed as reduction in plasma cholesterol level at 402 umol/kg/day administered through diet for 10 days; format: functional; conditions: 240 h; in short: as §1
[27] = test system: Rattus norvegicus; experiment: Hypolipidemic activity in Wistar rat assessed as reduction in plasma cholesterol level at 179 umol/kg/day administered through diet for 10 days; format: functional; conditions: 240 h; in short: as §1
[28] = test system: Rattus norvegicus; experiment: Hypolipidemic activity in Wistar rat assessed as reduction in plasma cholesterol level at 85 umol/kg/day administered through diet for 10 days; format: functional; conditions: 240 h; in short: as §3
[29] = test system: Rattus norvegicus; experiment: Increase in liver weight in Wistar rat at 402 umol/kg/day administered through diet for 10 days; format: ADME, organism-based; conditions: in vivo, po, 240 h
[30] = test system: Rattus norvegicus; experiment: Increase in liver weight in Wistar rat at 179 umol/kg/day administered through diet for 10 days; format: ADME, organism-based; conditions: in vivo, po, 240 h
[31] = test system: Rattus norvegicus; experiment: Increase in liver weight in Wistar rat at 85 umol/kg/day administered through diet for 10 days; format: ADME, organism-based; conditions: in vivo, po, 240 h
[32] = test system: Rattus norvegicus; experiment: Increase in cholesterol level in Wistar rat liver at 402 umol/kg/day administered through diet for 10 days; format: ADME, organism-based; conditions: in vivo, po, 240 h
[33] = test system: Rattus norvegicus; experiment: Increase in cholesterol level in Wistar rat liver at 179 umol/kg/day administered through diet for 10 days; format: ADME, organism-based; conditions: in vivo, po, 240 h
In short: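 Male Wistar rats (170-190 g), six per group, given compound by admixture to lab chow ad libitum for 4 or 10 days, dose derived from food intake. Liver cholesterol determined by automated procedure, expressed as mg/g wet tissue, compared with an untreated control group by Student's t test.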

[34] = test system: Rattus norvegicus; experiment: Increase in cholesterol level in Wistar rat liver at 85 umol/kg/day administered through diet for 10 days; format: ADME, organism-based; conditions: in vivo, po, 240 h
[35] = test system: Rattus norvegicus; experiment: Hypolipidemic activity in Wistar rat assessed as reduction in plasma cholesterol level at 423 umol/kg/day administered through diet for 4 days; format: functional; conditions: 96 h
In short: (§4)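 Young male Wistar rats, 170-190 g initial weight, groups of six, given compound mixed thoroughly into Purina Lab Chow ad libitum for 4 or 10 days as stated. Daily dose calculated from food consumption and body weight. Bled by cardiac puncture at end of treatment; plasma cholesterol measured by automated procedure. Expressed as percent reduction versus simultaneous untreated control group; Student's t test.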

[36] = test system: Rattus norvegicus; experiment: Hypolipidemic activity in Wistar rat assessed as reduction in plasma triglyceride level at 423 umol/kg/day administered through diet for 4 days; format: functional; conditions: 96 h
[37] = test system: Rattus norvegicus; experiment: Increase in liver weight in Wistar rat at 423 umol/kg/day administered through diet for 4 days; format: ADME, organism-based; conditions: in vivo, po, 96 h
[38] = test system: Rattus norvegicus; experiment: Hypolipidemic activity in Wistar rat assessed as reduction in plasma triglyceride level at 312 umol/kg/day administered through diet for 10 days; format: functional; conditions: 240 h; in short: as §2
[39] = test system: Rattus norvegicus; experiment: Hypolipidemic activity in Wistar rat assessed as reduction in plasma cholesterol level at 312 umol/kg/day administered through diet for 10 days; format: functional; conditions: 240 h; in short: as §1
[40] = test system: Rattus norvegicus; experiment: Increase in liver weight in Wistar rat at 312 umol/kg/day administered through diet for 10 days; format: ADME, organism-based; conditions: in vivo, po, 240 h
[41] = test system: Rattus norvegicus; experiment: Increase in cholesterol level in Wistar rat liver at 312 umol/kg/day administered through diet for 10 days; format: ADME, organism-based; conditions: in vivo, po, 240 h
[42] = test system: Rattus norvegicus; experiment: Hypolipidemic activity in Wistar rat assessed as reduction in plasma cholesterol level at 524 umol/kg/day administered through diet for 4 days; format: functional; conditions: 96 h; in short: as §4
[43] = test system: Rattus norvegicus; experiment: Hypolipidemic activity in Wistar rat assessed as reduction in plasma triglyceride level at 524 umol/kg/day administered through diet for 4 days; format: functional; conditions: 96 h
[44] = test system: Rattus norvegicus; experiment: Increase in liver weight in Wistar rat at 524 umol/kg/day administered through diet for 4 days; format: ADME, organism-based; conditions: in vivo, po, 96 h

Activity [18]: 0% | Activity [19]: 0%
Compound: CCCCCCCCCCCCCCCCOc1ccc(C(=O)CC(=O)O)cc1
inhibition in vivo at 311 µmol/kg [16]: 49% | inhibition in vivo at 311 µmol/kg [17]: 29%

Activity [29]: 7% | Activity [30]: 3% | Activity [31]: 0% | Activity [32]: 9% | Activity [33]: 4% | Activity [34]: 0%
Compound: CCCCCCCCCCCCCCOc1ccc(C(=O)CC(=O)OC)cc1
inhibition in vivo at 402 µmol/kg [23]: 75% | inhibition in vivo at 179 µmol/kg [24]: 54% | inhibition in vivo at 85 µmol/kg [25]: 44% | inhibition in vivo at 402 µmol/kg [26]: 40% | inhibition in vivo at 179 µmol/kg [27]: 27% | inhibition in vivo at 85 µmol/kg [28]: 9%

Activity [37]: 0%
Compound: CCCCCCCCCCCCCCOc1ccc(C(=O)OC)cc1C(=O)OC
inhibition in vivo at 423 µmol/kg [35]: 7% | inhibition in vivo at 423 µmol/kg [36]: 10%

Activity [44]: 1%
Compound: CCCCCCCCCCCCCCOc1ccco1
inhibition in vivo at 524 µmol/kg [42]: 0% | inhibition in vivo at 524 µmol/kg [43]: 0%

The remaining lines, values behind:

Compound: CCCCCCCCCCCCCCOc1ccc(C(=O)O)c(OCCCCCCCCCCCCCC)c1
inhibition in vivo at 291 µmol/kg [1]: 0% | inhibition in vivo at 291 µmol/kg [2]: 0% | Activity [3]: 7%

Compound: CCCCCCCCCCCCc1ccc(C(=O)CC(=O)OC)cc1
inhibition in vivo at 944 µmol/kg [4]: 84% | inhibition in vivo at 303 µmol/kg [5]: 63% | inhibition in vivo at 89 µmol/kg [6]: 6% | inhibition in vivo at 944 µmol/kg [7]: 53% | inhibition in vivo at 303 µmol/kg [8]: 37% | inhibition in vivo at 89 µmol/kg [9]: 4% | Activity [10]: 20% | Activity [11]: 7% | Activity [12]: 8% | Activity [13]: 151% | Activity [14]: 97% | Activity [15]: 38%

Compound: CCCCCCCCCCCCCCOc1cc(C(=O)OC)cc(C(=O)OC)c1
inhibition in vivo at 332 µmol/kg [20]: 5% | inhibition in vivo at 332 µmol/kg [21]: 39% | Activity [22]: 0%

Compound: CCCCCCCCCCCCCCOc1ccc(C(=O)CC(=O)OCCNC(C)=O)cc1
inhibition in vivo at 312 µmol/kg [38]: 60% | inhibition in vivo at 312 µmol/kg [39]: 35% | Activity [40]: 15% | Activity [41]: 8%

From ChEMBL document CHEMBL3272012, “5-(Tetradecyloxy)-2-furancarboxylic acid and related hypolipidemic fatty acid-like alkyloxyarylcarboxylic acids” (J Med Chem, 1977)
